Consider 49 compounds from ChEMBL document CHEMBL1687919, “Design, synthesis, and structure-activity relationship of Trypanosoma brucei leucyl-tRNA synthetase inhibitors as antitrypanosomal agents” (J Med Chem, 2011).

Test [1] is described as follows: Inhibition of Trypanosoma brucei TREU927 Leucyl-tRNA Synthetase expressed in Escherichia coli BL21 (DE3)-RIPL using [14C]Leu by scintillation counting. Summed up:
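Compound preincubated 20 min at 37 °C without ATP, then started with 4 mM ATP. After 15 min, TCA-precipitated on filters. Nine-point IC50 curves, sigmoidal fit, reference inhibitor per batch.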

Test [2] deals with Trypanosoma brucei brucei. The test is described as follows: Antitrypanosomal activity against bloodstream-form Trypanosoma brucei brucei 427 after 72 hrs. Format: functional, organism-based. Particulars: Trypanosoma brucei, 427, 72 h. A digest of the protocol: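 HMI-9 with 10% FBS, 10% Serum Plus and pen/strep; log-phase parasites at final 1.0 × 10^5/mL, 0.4% DMSO. Serially diluted compound, 72 h at 37 °C, 5% CO2, then resazurin for 2-4 h more. Fluorescence read at ex 544/em 590 nm. Triplicates averaged, IC50 from sigmoidal dose-response fit; suramin and pentamidine as positive controls.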

Another test has as its system L929. The test is described as follows: Cytotoxicity against mouse L929 cells after 72 hrs. The class given is cell-based. Conditions: L929, 72 h. Summed up:
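Fibroblasts grown in D-MEM with 10% FBS and pen/strep, kept subconfluent. Seeded from 1 × 10^4/mL suspension, attached overnight, medium replaced, serially diluted compound added from DMSO. Exposure 72 h at 37 °C, 5% CO2. Resazurin added for 3-4 h more, fluorescence read at ex 544/em 590 nm.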

Usually IC50 stands for the point on the concentration scale where inhibition reaches its midpoint. With `OB1OCc2ccc(Oc3ccc4ccccc4n3)cc21`, the IC50 in test [1] came to 63 µM.

Regarding `COC(=O)COc1ccc2c(c1)B(O)OC2`, the results for the IC50 (in test [1]; in test [2]; with L929) were 3.6 µM, 1.22 µM and more than 10 µg/mL, respectively.

As to `CCCC(=O)C(CC)Oc1ccc2c(c1)B(O)OC2` (stereo not drawn), the IC50 was 2.9 µM in test [1], 12.9 µM in test [2] and more than 10 µg/mL with L929.

Consider `Cc1ccc(C(=O)Nc2ccc(S(=O)(=O)O)c3cc(S(=O)(=O)O)cc(S(=O)(=O)O)c23)cc1NC(=O)c1cccc(NC(=O)Nc2cccc(C(=O)Nc3cc(C(=O)Nc4ccc(S(=O)(=O)O)c5cc(S(=O)(=O)O)cc(S(=O)(=O)O)c45)ccc3C)c2)c1` [SURAMIN], for which inhibition in test [2] was half-maximal at 0.005 µM (IC50).

With `OB1OCc2ccccc21` [BENZOXABOROLE], the IC50 in test [1] stood at 22.1 µM.

On to `CC(=O)C(Oc1ccc2c(c1)B(O)OC2)C(C)C` (stereo not drawn), for which the IC50 is 4.5 µM in test [1], 2.74 µM in test [2] and more than 10 µg/mL in the test with L929.

`CCCOc1ccc2c(c1)B(O)OC2` displayed an IC50 in test [1] of 30.9 µM.

As to `CC(C)Oc1ccc2c(c1)B(O)OC2`, in test [1], the IC50 was determined as 15.8 µM.

As for `OB1OCc2ccc(OCc3ccccn3)cc21`, in test [1], the half-maximal inhibitory concentration (IC50) is more than 100 µM.

Regarding `O=C(Nc1ccccc1)Oc1ccc2c(c1)B(O)OC2`, the 50% inhibitory concentration (IC50) in test [1] was 43.1 µM.

In test [1], `O=C(O)COc1ccc2c(c1)B(O)OC2` returned an IC50 of more than 100 µM.

In turn, `CCC(=O)COc1ccc2c(c1)B(O)OC2` returned a half-inhibitory concentration (IC50) in test [1] of 27.2 µM.

`CCNC(=O)COc1ccc2c(c1)B(O)OC2`: in test [1], the IC50 is 77.7 µM.

For the compound `CC(C)(C)OC(=O)COc1ccc2c(c1)B(O)OC2`, the concentration for half-maximal inhibition (IC50) in test [1] is 7.4 µM; in test [2] it was 2.61 µM; with L929, more than 10 µg/mL.

For `COCCOc1ccc2c(c1)B(O)OC2`, the IC50 in test [1] is more than 100 µM.

The compound `CCC(O)C(C)Oc1ccc2c(c1)B(O)OC2` (stereo not drawn) came in with an IC50 in test [1] of more than 100 µM.

As to `CCOC(=O)C(C)(C)Oc1ccc2c(c1)B(O)OC2`, the IC50 in test [1] was 2.1 µM; in test [2] it was 5.49 µM; with L929 it was more than 10 µg/mL.

Turning to `CCOC(=O)COc1ccc2c(c1)B(O)OC2`, the IC50 in test [1] was 3.5 µM; in test [2], 0.72 µM; with L929 it was more than 10 µg/mL.

On to `CCOC(=O)/C=C/c1cccc2c1B(O)OC2`, for which, in test [1], the IC50 was more than 1000 µM.

`O=C(/C=C/c1ccc2c(c1)B(O)OC2)c1ccccc1` displayed an IC50 in test [1] of 209 µM.

As to `OB1OCc2ccc(OCc3ccccc3)cc21`, half-maximal inhibition in test [1] (IC50) required 30.6 µM.

`OB1OCc2ccc(O)cc21` gave an IC50 in test [1] of 30.9 µM.

In test [1], `CC(C)(C)NC(=O)COc1ccc2c(c1)B(O)OC2` displayed a concentration for half-maximal inhibition (IC50) of more than 100 µM.

Regarding `CCOC(=O)C(CC)Oc1ccc2c(c1)B(O)OC2` (stereo not drawn), the IC50 in test [1] is 1.6 µM; in test [2] it was 11.3 µM; in the test with L929, more than 10 µg/mL.

Consider `CCCC(=O)COc1ccc2c(c1)B(O)OC2`, for which the concentration for half-maximal inhibition (IC50) in test [1] is 30.8 µM.

The compound `OB1OCc2ccc(OCC3CCCCC3)cc21` came in with a half-inhibitory concentration (IC50) in test [1] of more than 100 µM.

As to `OB1OCc2ccc(OCc3ccccc3F)cc21`, the midpoint of inhibition in test [1], the IC50, lay at 25.6 µM.

Regarding `O=C1c2ccccc2C(=O)N1CCCOc1ccc2c(c1)B(O)OC2`, the IC50 in test [1] is more than 100 µM.

Turning to `CCOC(=O)CCc1cccc2c1B(O)OC2`, the half-inhibitory concentration (IC50) in test [1] is more than 1000 µM.

As to `CCOC(=O)CCc1ccc2c(c1)B(O)OC2`, half-maximal inhibition in test [1] (IC50) required 16.7 µM.

Consider `CC(=O)C(C)(C)Oc1ccc2c(c1)B(O)OC2`, for which the results for the concentration for half-maximal inhibition (IC50) (in test [1]; in test [2]; in the test with L929) were 5 µM, 0.37 µM and more than 10 µg/mL, respectively.

Regarding `CCCC(Oc1ccc2c(c1)B(O)OC2)C(C)=O` (stereo not drawn), in test [1], the IC50 amounted to 31.4 µM.

`O=C(/C=C/c1cccc2c1B(O)OC2)c1ccccc1`: the IC50 in test [1] was 412 µM.

Turning to `CCOC(=O)C(Oc1ccc2c(c1)B(O)OC2)c1ccccc1` (stereo not drawn), the IC50 in test [1] came out at 41.7 µM.

Compound `N=C(N)c1ccc(OCCCCCOc2ccc(C(=N)N)cc2)cc1` [PENTAMIDINE] showed an IC50 in test [2] of 0.026 µM.

In turn, `CC(C)CC(=O)COc1ccc2c(c1)B(O)OC2` had a half-maximal inhibitory concentration (IC50) in test [1] of 67.6 µM.

As for `CCC(=O)C(C)Oc1ccc2c(c1)B(O)OC2` (stereo not drawn), the half-maximal inhibitory concentration (IC50) in test [1] was 2.5 µM; in test [2], 8.25 µM; with L929 it was more than 10 µg/mL.

`CCCCOc1ccc2c(c1)B(O)OC2`: the IC50 in test [1] came out at 54.3 µM.

As for `CC(C)(C)OC(=O)NCCOc1ccc2c(c1)B(O)OC2`, in test [1], the IC50 was more than 100 µM.

On to `CCOc1ccc2c(c1)B(O)OC2`, for which the IC50 in test [1] came out at 13 µM.

`COC(COc1ccc2c(c1)B(O)OC2)OC` displayed a half-maximal inhibitory concentration (IC50) in test [1] of 71.3 µM.

Take `OCCCc1cccc2c1B(O)OC2`: in test [1], the half-maximal inhibitory concentration (IC50) worked out at 541 µM.

In test [1], `O=C(NC1CCCCC1)Oc1ccc2c(c1)B(O)OC2` showed an IC50 of 32.3 µM.

For the compound `CC(=O)C(C)Oc1ccc2c(c1)B(O)OC2` (stereo not drawn), the results for the half-maximal inhibitory concentration (IC50) (in test [1]; in test [2]; in the test on L929) were 3.8 µM, 2.09 µM and more than 10 µg/mL, respectively.

Compound `O=CCOc1ccc2c(c1)B(O)OC2` yielded a concentration for half-maximal inhibition (IC50) in test [1] of more than 100 µM.

In turn, `OCCCc1ccc2c(c1)B(O)OC2` returned an IC50 in test [1] of 688 µM.

As for `CCOC(=O)C(C)Oc1ccc2c(c1)B(O)OC2` (stereo not drawn), the results for the 50% inhibitory concentration (IC50) (in test [1]; in test [2]; in the test with L929) were 2.8 µM, 3 µM and more than 10 µg/mL, respectively.

For `CCOC(=O)/C=C/c1ccc2c(c1)B(O)OC2`, the concentration for half-maximal inhibition (IC50) in test [1] came to 578 µM.

Turning to `CCC(Oc1ccc2c(c1)B(O)OC2)C(C)=O` (stereo not drawn), the concentration for half-maximal inhibition (IC50) in test [1] is 3.5 µM; in test [2], 3.76 µM; in the test on L929, more than 10 µg/mL.
